Read-outs that look alike come from different tables or passages of the source.
Legend:
[1] = type: in vivo, human
P-gp [2] = target: T1, P-gp (Homo sapiens, UniProt P08183); type: in vivo
P-gp [3] = target: T1, P-gp; details: single dose venetoclax 100 mg, female healthy volunteers; cited from earlier work
[4] = cited from earlier work
[5] = type: in vivo, human; remark: listed apart in the source
CYP3A = experiment: Ritonavir-venetoclax drug interaction study, observed exposure ratios; type: in vivo, human
Outline: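 20 female subjects, […], all drugs given orally; serial blood sampling for plasma levels of both the test compound and the CYP3A inhibitor. Validated assays had LLOQ 2.11 ng/mL (test compound) and 9.73 ng/mL (inhibitor), bias -4.7% to 7.1%, and CV 1.6% to 9.6%. Ratio is Cmax or AUC on coadministration over dosing alone; AUC96 runs 0–96 h postdose.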

[6] = fed conditions; cited from earlier work
[7] = Cohort 1: venetoclax 10 mg with single dose ritonavir 50 mg vs venetoclax alone, period 1 day 1 vs period 2 day 1
[8] = Cohort 2: venetoclax 10 mg with single dose ritonavir 100 mg vs venetoclax alone, period 1 day 1 vs period 2 day 1
[9] = Cohort 3: venetoclax 10 mg with ritonavir 50 mg q.d. for 11 days vs venetoclax alone, multiple-dose effect, period 1 day 1 vs period 2 day 11

T1 sequence (P08183 whole entry): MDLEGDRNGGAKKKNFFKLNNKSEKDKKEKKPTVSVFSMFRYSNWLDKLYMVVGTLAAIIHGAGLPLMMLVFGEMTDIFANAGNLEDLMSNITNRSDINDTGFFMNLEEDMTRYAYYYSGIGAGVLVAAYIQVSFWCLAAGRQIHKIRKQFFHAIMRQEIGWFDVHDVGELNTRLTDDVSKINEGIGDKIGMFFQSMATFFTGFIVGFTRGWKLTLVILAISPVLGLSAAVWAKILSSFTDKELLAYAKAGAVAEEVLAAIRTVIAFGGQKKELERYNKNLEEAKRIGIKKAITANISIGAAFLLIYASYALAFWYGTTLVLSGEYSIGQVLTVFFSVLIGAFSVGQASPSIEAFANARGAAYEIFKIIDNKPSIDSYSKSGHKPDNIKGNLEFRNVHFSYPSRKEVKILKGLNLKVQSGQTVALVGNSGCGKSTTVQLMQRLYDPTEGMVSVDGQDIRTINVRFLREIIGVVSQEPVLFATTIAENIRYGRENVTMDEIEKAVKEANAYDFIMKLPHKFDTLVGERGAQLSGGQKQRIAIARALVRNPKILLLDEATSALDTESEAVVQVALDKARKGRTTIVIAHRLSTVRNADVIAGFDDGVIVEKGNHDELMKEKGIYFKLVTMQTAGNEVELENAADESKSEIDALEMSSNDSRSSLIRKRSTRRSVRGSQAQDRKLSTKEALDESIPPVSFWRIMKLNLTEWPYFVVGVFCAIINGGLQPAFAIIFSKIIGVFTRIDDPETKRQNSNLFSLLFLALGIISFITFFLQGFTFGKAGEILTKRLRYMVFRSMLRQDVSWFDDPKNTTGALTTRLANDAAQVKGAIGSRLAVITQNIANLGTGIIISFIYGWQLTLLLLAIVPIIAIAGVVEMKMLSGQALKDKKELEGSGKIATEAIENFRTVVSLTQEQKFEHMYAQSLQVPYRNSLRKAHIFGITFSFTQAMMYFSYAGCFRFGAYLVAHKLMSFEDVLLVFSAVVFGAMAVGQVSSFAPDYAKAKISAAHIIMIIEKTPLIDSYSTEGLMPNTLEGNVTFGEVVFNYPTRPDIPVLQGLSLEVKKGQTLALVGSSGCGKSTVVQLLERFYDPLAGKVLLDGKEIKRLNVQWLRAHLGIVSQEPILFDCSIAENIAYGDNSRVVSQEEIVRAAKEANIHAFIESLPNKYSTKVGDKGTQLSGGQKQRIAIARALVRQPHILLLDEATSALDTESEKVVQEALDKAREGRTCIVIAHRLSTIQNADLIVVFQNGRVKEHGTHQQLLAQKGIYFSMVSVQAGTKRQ

C[C@H]1O[C@@H](O[C@H]2[C@@H](O)C[C@H](O[C@H]3[C@@H](O)C[C@H](O[C@H]4CC[C@@]5(C)[C@H](CC[C@@H]6[C@@H]5C[C@@H](O)[C@]5(C)[C@@H](C7=CC(=O)OC7)CC[C@]65O)C4)O[C@@H]3C)O[C@@H]2C)C[C@H](O)[C@@H]1O [digoxin]
CL BSV (between subject variability) ([1]; VEN-DIG model): 12.3 %CV
V2 BSV (between subject variability) ([1]; VEN-DIG model): 28.9 %CV
ALAG (absorption lag time) ([1]; VEN-DIG model final estimate): 0.536 h
Fe (fraction of administered drug excreted into the urine) ([1]; VEN-DIG model final estimate): 0.438%
Ka (first-order absorption rate constant) ([1]; VEN-DIG model final estimate): 0.777 h⁻¹
V2 (volume of central compartment) ([1]; VEN-DIG model final estimate): 150 L
V3 (volume of peripheral compartment) ([1]; VEN-DIG model final estimate): 592 L
clearance ([1]; female, human, plasma, oral): 262 mL/min
increase of digoxin bioavailability (P-gp [2]; with venetoclax): 8%
changes in digoxin half-life or renal clearance (P-gp [3]): no changes
increase in digoxin AUC (P-gp [3]): 9%
increase in digoxin Cmax (P-gp [3]): 35%
absolute bioavailability [4]: ~ 80%

CC(C)c1nc(CN(C)C(=O)N[C@H](C(=O)N[C@@H](Cc2ccccc2)C[C@H](O)[C@H](Cc2ccccc2)NC(=O)OCc2cncs2)C(C)C)cs1 [ritonavir]
CL BSV (between subject variability) ([5]; RTV-VEN model): 17.9 %CV
V2 BSV (between subject variability) ([5]; RTV-VEN model): 54.7 %CV
V2 (volume of central compartment) ([5]; RTV-VEN model final estimate): 30.7 L
Ka (absorption rate constant) ([5]; RTV-VEN model final estimate, first-order absorption): 1.17 day⁻¹

CC1(C)CCC(CN2CCN(c3ccc(C(=O)NS(=O)(=O)c4ccc(NCC5CCOCC5)c([N+](=O)[O-])c4)c(Oc4cnc5[nH]ccc5c4)c3)CC2)=C(c2ccc(Cl)cc2)C1 [venetoclax, Venetoclax]
AUCinf ratio, Observed Central value (CYP3A; [7]): 6.1
Cmax ratio, Observed Central value (CYP3A; [7]): 2.4
AUCinf ratio, Observed Central value (CYP3A; [8]): 8.1
Cmax ratio, Observed Central value (CYP3A; [8]): 2.3
AUC96 ratio, Observed Central value (CYP3A; [9]): 7.9
Cmax ratio, Observed Central value (CYP3A; [9]): 2.4
CL BSV (between subject variability) ([5]; RTV-VEN model): 32.6 %CV
T50 BSV (between subject variability) ([5]; RTV-VEN model): 26.1 %CV
V2 BSV (between subject variability) ([5]; RTV-VEN model): 64 %CV
V2 (volume of central compartment) ([5]; RTV-VEN model final estimate): 26.8 L
V3 (volume of peripheral compartment) ([5]; RTV-VEN model final estimate): 83.5 L
Kamax (maximum absorption rate constant) ([5]; RTV-VEN model final estimate, time-dependent absorption): 4.76 day⁻¹
γ (shape factor) ([5]; RTV-VEN model, fixed, estimated value from venetoclax combined data): 5 (fixed ^*)
CL BSV (between subject variability) ([1]; VEN-DIG model): 22 %CV
ALAG (absorption lag time) ([1]; VEN-DIG model final estimate): 1.72 h
Ka (first-order absorption rate constant) ([1]; VEN-DIG model final estimate): 0.209 h⁻¹
V2 (volume of central compartment) ([1]; VEN-DIG model final estimate): 19.1 L
V3 (volume of peripheral compartment) ([1]; VEN-DIG model final estimate): 25.4 L
IC50 (P-gp [2]): 377 nM
half-life [6]: ~ 15 hours

Reference: paper PMC7214649 (Clinical and Translational Science, 2020)
